Lmaj promast: Leishmania major promastigote growth inhibition; Leishmania major promastigotes, resazurin fluorescence viability; inhibition, % at 10 µM; 9% of 200,000 active; in the data active means inhibition above about 50%;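 further: promastigotes grown with compound for 44 hours at 28 °C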
Diaphorase act: diaphorase activation or chemical reduction counter-screen; activation factor at 20 µM; Diaphorase/resazurin coupled assay, resorufin fluorescence, 16 min; hits give high values; 1 = vehicle wells, 0 = NADH-free wells; 0.005% of 190,000 active; AID 1229;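 active means diaphorase activity raised at least twofold by the compound at 20 µM; inactive means activation factor below 2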
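Material: purified diaphorase enzyme from Clostridium kluyveri / Medium: HEPES pH 7.4 buffer with MgCl2 and Tween 20 / Schedule: enzyme reaction of 16 min at room temperature / Measured by: resorufin fluorescence, excitation 544 nm, emission 590 nm / Evaluation: rise in resorufin formation, marking diaphorase activation or chemical reduction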
Diaphorase inh: diaphorase inhibition or chemical oxidation counter-screen. diaphorase resazurin-to-resorufin fluorescence, NADH, 16 min; bacterial (C. kluyveri) enzyme, not human. inhibition, % at 20 µM. AID 1217. 0.69% of 190,000 active;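 active means primary screen inhibition at 20 µM above a set limit, cut at about 50% in these data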
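System: Bacterial diaphorase enzyme (C. kluyveri) | Incubation: 16-min room-temperature incubation before reading | Benchmarks: No-NADH positive control and DMSO neutral control | Measured by: Resorufin fluorescence 544/590 nm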
WT yeast gro inh: growth inhibition of WT yeast, mitochondrial fusion screen. mitochondrial fusion phenotypic screen, WT strain. inhibition, % at 10 µM. 2.1% of 190,000 active; in the data active means inhibition above about 58%; tested in S. cerevisiae
KCC2 mod: modulators of human KCC2 chloride dependent transport; Q9H2X9; KCC2 cells, thallium flux FluoZin-2 fluorescence; AID 1456; B-score of Tl+ flux slope (higher = more flux/activation; lower = inhibition) at 10 µM; 2.2% of 190,000 active;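 active means thallium flux slope and its plate-corrected score both differing from the plate sample mean at a set confidence after two filtering rounds, in either direction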;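 further: slope of fluorescence scaled to starting intensity during 10 to 20 s after thallium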
ROMK primary: modulators of human ROMK potassium channel; P48048; Tet-inducible ROMK, thallium flux fluorescence; actives lie on both sides; B-score at 10 µM; 2% of 130,000 active; AID 1918;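 active means signal ratio slope over the read window, or its plate-corrected B-score, at least 3 SD from the plate mean, either direction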;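 further: B-score of the F/F0 ratio slope over 7 to 12 s after thallium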
Target sequence (P48048 whole entry, looked up): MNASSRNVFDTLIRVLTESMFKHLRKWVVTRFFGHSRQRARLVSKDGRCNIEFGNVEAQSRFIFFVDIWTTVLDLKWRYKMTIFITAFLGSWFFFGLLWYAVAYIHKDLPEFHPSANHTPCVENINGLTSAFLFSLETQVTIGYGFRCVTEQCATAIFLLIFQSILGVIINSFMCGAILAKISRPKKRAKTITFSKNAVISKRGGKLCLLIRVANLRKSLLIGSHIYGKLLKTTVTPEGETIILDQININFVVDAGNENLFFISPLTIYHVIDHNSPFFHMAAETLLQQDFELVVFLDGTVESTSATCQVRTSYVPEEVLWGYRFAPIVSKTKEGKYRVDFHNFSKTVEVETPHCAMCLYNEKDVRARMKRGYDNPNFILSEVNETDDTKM
KCC2 sec1: confirmation of human KCC2 transport modulators; shares compounds with KCC2 mod; 15% of 3,700 active; normalised thallium flux (F/F0 slope) at 10 µM; HEK293-KCC2, thallium flux, FluoZin2 fluorescence; hits give high values; AID 1713;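 active means thallium flux slope above the same plate's solvent-only control mean plus 3 SD; inconclusive means the two replicate wells disagree; inactive means no significant difference from solvent-only control wells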
KCC2 bumet counter: bumetanide-insensitive thallium flux in KCC2 cells with ouabain, counter-screen | shares compounds with KCC2 mod | HEK293-KCC2 + bumetanide/ouabain, thallium flux FluoZin2; hits give high values | normalized thallium flux at 10 µM | 49% of 3,700 active | AID 1714;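 active means thallium entry rate above the same plate's blocked-transporter control wells by more than 3 SD; inconclusive means the two repeat wells disagree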;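 further: raw slope of fluorescence over initial fluorescence between 10 and 20 s after thallium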
KCC2 secondary2: KCC2 (human) modulation, second secondary assay; HEK293-KCC2, thallium flux FluoZin2 fluorescence; actives lie on both sides; F/F0 rise rate, 10–20 s post-thallium; normalized thallium flux at 10 µM; shares compounds with KCC2 mod; 23% of 3,700 active;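 active means thallium flux slope more than 3 SD above or below the plate's solvent-only control mean, mostly below; inconclusive means the two repeat wells disagreed; inactive means no significant shift from solvent-only controls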
HEK293 Tl flux: parental HEK flux effect, counter-screen; 46% of 3,700 active; shares compounds with KCC2 mod; HEK293 parental cells, thallium flux FluoZin2, ouabain; baseline-ratio fluorescence slope, 10–20 s after thallium; thallium flux rate (normalised fluorescence) at 10 µM;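 active means thallium flux rate significantly above the same plate's solvent-only control wells, beyond their mean plus 3 SD; inconclusive means the two replicate wells gave conflicting results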
KCC2 retest ouab: KCC2 (human) modulation, ouabain retest; shares compounds with KCC2 mod; HEK293-KCC2, thallium flux FluoZin2 fluorescence; bidirectional: low = inhibitor, high = activator; raw Tl+ flux slope (below DMSO = inhibition, above = activation) at 10 µM; 48% of 3,700 active; AID 1717;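 active means thallium flux slope beyond 3 SD from same-plate DMSO control mean in most replicates, usually higher, sometimes lower; inconclusive means repeat tests gave conflicting results; inactive means no significant difference from controls in most replicates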;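 further: slope of initial-normalized fluorescence between seconds 10 and 20 after thallium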
HEK counter2: acts in parental HEK cells, second KCC2 counter-screen | thallium flux slope at 10 µM | HEK293 parental, thallium flux FluoZin-2 fluorescence slope | shares compounds with KCC2 mod | 33% of 3,700 active | AID 1718;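 active means thallium flux slope above the same plate's solvent-control mean plus 3 SD in both duplicate wells; inconclusive means duplicate wells that disagreed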;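 further: run without ouabain in cells lacking the KCC2 cotransporter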
Numbers stand for hits. Sampled rows, rich in hits. Any-hit rate of the full collection: about 12%.

How did CC(=O)N(C)c1ccc(OCC(O)Cn2c(C)nc3ccccc32)cc1 (centres undefined) do in these assays?
Lmaj promast: inactive; Diaphorase act: inactive; Diaphorase inh: inactive; WT yeast gro inh: inactive; KCC2 mod: inactive; ROMK primary: inactive

Results for CN(c1ccc(OCc2nnc(-c3ccccc3)o2)cc1)S(=O)(=O)c1ccccc1 ?
Lmaj promast: 54; Diaphorase act: inactive; Diaphorase inh: inactive; WT yeast gro inh: inactive; KCC2 mod: -4.2; ROMK primary: inactive; KCC2 sec1: inactive; KCC2 bumet counter: inconclusive; KCC2 secondary2: inactive; HEK293 Tl flux: 0.0057; KCC2 retest ouab: inactive; HEK counter2: inactive

What do the screens show for `Cc1ccc(C)c(NC(=S)N/N=C2\CCc3ccccc32)c1`?
KCC2 mod: 24; ROMK primary: inactive; KCC2 sec1: 0.014; KCC2 bumet counter: 0.075; KCC2 secondary2: inactive; HEK293 Tl flux: 0.071; KCC2 retest ouab: 0.043; HEK counter2: 0.018

Results for COc1ccc2[nH]c(=O)c(CN(Cc3ccco3)C(c3nnnn3Cc3ccccc3)C(C)C)cc2c1 (centres undefined) ?
Lmaj promast: inactive; Diaphorase act: inactive; Diaphorase inh: inactive; WT yeast gro inh: inactive; KCC2 mod: inactive; ROMK primary: inactive

Results for Cc1[nH]c2ccccc2c1Cc1n[nH]c(=S)o1 ?
Lmaj promast: inactive; Diaphorase act: inactive; Diaphorase inh: inactive; WT yeast gro inh: inactive; KCC2 mod: -3.4; KCC2 sec1: inactive; KCC2 bumet counter: inactive; KCC2 secondary2: 0.022; HEK293 Tl flux: inactive; KCC2 retest ouab: 0.041; HEK counter2: inactive

How did S=c1[nH]nc(Cc2cccc3ccccc23)o1 do in these assays?
Lmaj promast: inactive; Diaphorase act: inactive; Diaphorase inh: inactive; WT yeast gro inh: inactive; KCC2 mod: -8; ROMK primary: inactive; KCC2 sec1: inactive; KCC2 bumet counter: inactive; KCC2 secondary2: 0.015; HEK293 Tl flux: inactive; KCC2 retest ouab: inconclusive; HEK counter2: inactive

How did O=C(c1ccccc1C(=O)N1CCN(c2ccc(F)cc2)CC1)N1CCN(c2ccc(F)cc2)CC1 do in these assays?
Lmaj promast: inactive; Diaphorase act: inactive; Diaphorase inh: inactive; WT yeast gro inh: inactive; KCC2 mod: inactive

How did Cn1cnnc1Sc1ccc(C(=O)NCCC(c2ccccc2)c2ccccc2)cc1[N+](=O)[O-] do in these assays?
Lmaj promast: inactive; Diaphorase act: inactive; Diaphorase inh: inactive; WT yeast gro inh: inactive; KCC2 mod: inactive; ROMK primary: inactive

What do the screens show for `Cc1cccc(NC(=S)N/N=C2/CCCCc3ccccc32)c1`?
Lmaj promast: inactive; Diaphorase act: inactive; Diaphorase inh: inactive; WT yeast gro inh: 63; KCC2 mod: 7.9; ROMK primary: inactive; KCC2 sec1: inactive; KCC2 bumet counter: 0.036; KCC2 secondary2: 0.046; HEK293 Tl flux: 0.042; KCC2 retest ouab: 0.037; HEK counter2: 0.024

Results for S=C(N/N=C/c1cccc2ccccc12)Nc1cccc(Cl)c1 ?
KCC2 mod: 3.4; ROMK primary: inactive; KCC2 sec1: inactive; KCC2 bumet counter: inactive; KCC2 secondary2: inactive; HEK293 Tl flux: 0.012; KCC2 retest ouab: 0.029; HEK counter2: inactive

Results for CC(C)(C)C1CCC(=NNC(=S)Nc2cccnc2)CC1 (centres undefined) ?
Lmaj promast: inactive; Diaphorase act: inactive; Diaphorase inh: inactive; WT yeast gro inh: inactive; KCC2 mod: 6.8; ROMK primary: inactive; KCC2 sec1: inactive; KCC2 bumet counter: 0.013; KCC2 secondary2: inactive; HEK293 Tl flux: 0.014; KCC2 retest ouab: inconclusive; HEK counter2: 0.013

Results for CC(C)c1ccc(OCC(=O)Nc2cccc(C(=O)Nc3ccccc3C(=O)O)c2)cc1 ?
Lmaj promast: inactive; Diaphorase act: inactive; Diaphorase inh: inactive; WT yeast gro inh: inactive; KCC2 mod: -5; ROMK primary: inactive; KCC2 sec1: inactive; KCC2 bumet counter: inactive; KCC2 secondary2: inactive; HEK293 Tl flux: 0.0057; KCC2 retest ouab: 0.016; HEK counter2: inactive

Results for Fc1ccc(-c2csc(=S)[nH]2)cc1 ?
Lmaj promast: 93; Diaphorase act: inactive; Diaphorase inh: inactive; WT yeast gro inh: 62; KCC2 mod: 83; ROMK primary: inactive; KCC2 sec1: 0.039; KCC2 bumet counter: 0.11; KCC2 secondary2: 0.047; HEK293 Tl flux: 0.075; KCC2 retest ouab: 0.087; HEK counter2: 0.025

Results for O=C(COc1ccc(Br)cc1Cl)NC(=O)Nc1ccc2c(c1)OCCO2 ?
Lmaj promast: inactive; Diaphorase act: inactive; Diaphorase inh: inactive; WT yeast gro inh: inactive; KCC2 mod: inactive; ROMK primary: inactive

How did Cc1ccc(O)c(C2=NNC(O)(C(F)(F)F)C2)c1 (centres undefined) do in these assays?
Lmaj promast: inactive; Diaphorase act: inactive; Diaphorase inh: inactive; WT yeast gro inh: inactive; KCC2 mod: inactive; ROMK primary: inactive

What do the screens show for `O=C(N/N=C1\C2CN3CCN(C2)CC1(c1ccccc1)C3)c1ccc(F)cc1`?
Lmaj promast: inactive; Diaphorase act: inactive; Diaphorase inh: inactive; WT yeast gro inh: inactive; KCC2 mod: inactive; ROMK primary: inactive

Results for O=C(CNS(=O)(=O)c1ccc2ccccc2c1)OCc1nnc(-c2ccccc2)o1 ?
Lmaj promast: inactive; Diaphorase act: inactive; Diaphorase inh: inactive; WT yeast gro inh: inactive; KCC2 mod: inactive; ROMK primary: inactive

What do the screens show for `O=[N+]([O-])c1ccc(/C=N/Nc2nc(N3CCCC3)nc(N3CCCC3)n2)o1`?
Lmaj promast: 99; Diaphorase act: inactive; Diaphorase inh: inactive; WT yeast gro inh: inactive; KCC2 mod: 6.1; ROMK primary: inactive; KCC2 sec1: inactive; KCC2 bumet counter: inactive; KCC2 secondary2: inactive; HEK293 Tl flux: inactive; KCC2 retest ouab: inactive; HEK counter2: inactive

What do the screens show for `CC(NC(=O)CCc1nnc(-c2ccc(-c3ccccc3)cc2)o1)c1nccs1` (centres undefined)?
Lmaj promast: inactive; WT yeast gro inh: inactive; KCC2 mod: -4.1; ROMK primary: inactive; KCC2 sec1: inactive; KCC2 bumet counter: inactive; KCC2 secondary2: 0.024; HEK293 Tl flux: inactive; KCC2 retest ouab: inactive; HEK counter2: inactive
